Values after ≈ are worked out from the molar mass of the structure shown. Values joined by “and” are separate entries in the source; they are usually repeats but may differ in a detail not shown here. Equal values may be shown once. “Also recorded” adds a separate entry of the source. Where a name gives a salt, the structure may show the parent alone. Read-outs that look alike come from different tables or passages of the source. Marks after values point to notes of the source that are not given here.

Consider four molecules from publication PMC7104935 (Asian Pacific Journal of Tropical Medicine, 2015).

Data set [1] relates to mouse hepatitis virus (MHV). Kind of data set: microbe, parasite or virus in culture. The settings on record: for IC50: read-out: IC50 against MHV. Format: cell-based, murine coronavirus.
Data set [2] has as its system CCL9.1 cells.
Data set [3] can be described thus: in vitro. The settings on record: mouse.
Data set [4] in a line: MTT cell viability and proliferation assay, BHK-21 cells. It counts as cell-based, baby hamster. The settings on record: hamster, BHK-21 cells (monolayers). The essentials:
(§1)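 BHK-21 monolayers were exposed to test compound for 48 h at 37 °C, 5% CO2, at the concentrations used in neutralization tests. MTT was added for 4 h, then 100 g/L SDS in 0.01 mol/L HCl overnight in the dark at room temperature. OD was read at 570 nm. Inhibition rate was taken relative to solvent-treated cells, and CC50 came from the concentration plot. Experiments were repeated; mean and standard deviation reported.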

For data set [5], the system named is HSV-1. The settings on record: cited from earlier work.
The test system of data set [6] is DENV-2 New Guinea C strain. Kind of data set: DENV-2 plaque reduction neutralization test. It counts as cell-based, dengue virus type 2. The settings on record: for Selectivity index (DENV-2): CC50/IC50, '>' values with absence of cytotoxicity; for IC50: Dengue virus, DENV2, BHK-21, read-out: IC50 against DENV-2. The essentials: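 DENV-2 New Guinea C was propagated in C6/36 cells (L15, 3% FBS, 28 °C). 2-fold dilutions were made: extract fraction 166.67 to 0.08 μg/mL, flavonoids 500.00 to 15.63 μg/mL. Each was preincubated 1 h with 90 PFU, then adsorbed 1 h at 37 °C on BHK-21 monolayers (RPMI-1640, 10% FBS). Plates had 1% carboxymethylcellulose overlay for 6 d, then crystal violet plaque count. Run in duplicate, with mAb 3H5 as positive control. IC50 came from % plaque reduction curves.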
(In general: Plaque reduction counts the foci of infection that form in a cell layer.)

In data set [7] the test system is BHK-21 cells. Description: MTT cell viability and proliferation assay, BHK-21 cells. It counts as cell-based, baby hamster. The settings on record: at concentrations tested in PRNT. The essentials:
as §1

In the case of `CN(C)CCCSc1ccccc1NC(=O)/C=C/c1ccccc1` [Cinanserin, cinanserin hydrochloride], in data set [1], the “Duration of inhibition of viral infectivity” value turned out to be 2 days; the “IC50 against MHV” value is 62.50 µg/mL; the “MHV inhibition” value is recorded as “no viral inhibition; also recorded: could not inhibit MHV”; the “MIC, anti-MHV activity” value was 62.50 µg/mL and 62.5 µg/mL. Further, the “Selectivity index (MHV)” value in data set [1] was >4.00 ^c and >2.00 ^c. Besides, the IC50 in data set [1] (Murine coronavirus) worked out at 31.2 µg/mL. In data set [1] (Murine coronavirus, read-out: MIC, anti-MHV activity), the MIC amounted to 31.2 µg/mL. In addition, the “Cytotoxicity on CCL9.1 cells” value in data set [2] is “minimal or no cytotoxicity”.

`O=c1c(O)c(-c2ccc(O)c(O)c2)oc2cc(O)cc(O)c12` [Quercetin, quercetin]: the CC50 worked out at 116 µg/mL (≈ 385 µM) in data set [3] and 116.52 µg/mL (≈ 386 µM) in data set [2] (mouse). Also, in data set [4], the CC50 at 48 h was 155 µg/mL (≈ 514 µM). In addition, the “Duration of inhibition of viral infectivity” value in data set [1] is given as “up to 6 d”. Moreover, the “Selectivity index (MHV)” value in data set [1] is reported as 0.93. The IC50 in data set [1] (Murine coronavirus, 1 h) is 125 µg/mL (≈ 414 µM); in data set [6], 177 µg/mL (≈ 585 µM). In data set [5], the “Activity on HSV-1 among flavonoids” value is “highest activity”. In addition, the “Selectivity index (DENV-2)” value in data set [6] is given as 0.88.

Take `C[C@@H]1O[C@@H](Oc2c(-c3ccc(O)c(O)c3)oc3cc(O)cc(O)c3c2=O)[C@H](O)[C@H](O)[C@H]1O` [Quercitrin, quercetin-3-L-rhamnoside]: the “Cytotoxicity to BHK cells” value in data set [7] was “did not cause cytotoxicity”. Also, in data set [1], the “Antiviral activity against MHV” value is listed as “did not exhibit antiviral activity” and the “IC50 against MHV” value is “NIL”. For the same molecule, in data set [6], the “Selectivity index (DENV-2)” value was >1.07 ^c and the IC50 was found to be 467 µg/mL (≈ 1040 µM).

For `C[C@@H]1O[C@@H](OC[C@H]2O[C@@H](Oc3c(-c4ccc(O)c(O)c4)oc4cc(O)cc(O)c4c3=O)[C@H](O)[C@@H](O)[C@@H]2O)[C@H](O)[C@H](O)[C@H]1O` [Rutin, quercetin-3-rutinoside], the “Cytotoxicity to BHK cells” value in data set [7] is on record as “without cytotoxicity”. In addition, in data set [1], the “Antiviral activity against MHV” value is given as “did not exhibit antiviral activity” and the “IC50 against MHV” value was “NIL”. In addition, the “Activity on HSV-1 among flavonoids” value in data set [5] is reported as “no effect at all”. In data set [6] (PRNT, 500.00 down to 15.63 μg/mL), the “Anti-DENV-2 activity” value is recorded as “no anti-DENV-2 activity was detected”.

What is called IC50 is the midpoint of a concentration-inhibition curve.
